Experimental data: ChEMBL document CHEMBL5712907, “Inhibition of super enhancer downregulates the expression of KLF5 in basal-like breast cancers” (Int J Biol Sci, 2018)
Active and inactive are the calls of the source. No cut-off for these calls is given here.

Tests used:
[1] = test system: HCC1806; experiment: Effect on human HCC1806 cells assessed as reduction in KLF5 mRNA at 1 uM for 12 to 24 hrs by qPCR analysis; type: functional, cell-based; details: time 12-24 hrs
How it was run: (§1)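 HCC1806 or HCC1937 cells treated with 1 μM for 12 h or 24 h; KLF5 mRNA quantified by qPCR; experimental triplicates, SD, t-test.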

[2] = test system: HCC1937; experiment: Inhibition of cell growth in human HCC1937 cells infected with pCDH-3 Flag tagged KLF5 assessed as ectopic KLF5 expression at 100 to 10000 nM for 72 hrs by SRB assay; type: functional, cell-based; details: dose 100-10000 nM
How it was run: (§2)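 HCC1806 or HCC1937 cells infected with pCDH-3×Flag-KLF5 or empty pCDH vector lentivirus, plated in 96-well format and treated 72 h; inhibition rate by sulforhodamine B staining read at 560 nm; experimental triplicates, SD.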

[3] = test system: HCC1806; experiment: Downregulation of FGFBP in human HCC1806 cells treated at 1 to 3 uM for 24 hrs by immunoblotting analysis; type: functional, cell-based; details: dose 1-3 µM
How it was run: (§3)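 HCC1806 or HCC1937 cells (RPMI-1640, 10% FBS, 37 °C, 5% CO2) treated 24 h; lysed with protease inhibitors, protein assayed, equal amounts run on SDS-PAGE, blotted to PVDF, blocked in 5% milk/PBS-0.2% Tween-20, probed for KLF5, FGFBP, p21, c-MYC and GAPDH loading control; HRP secondary, ECL detection.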

[4] = test system: HCC1806; experiment: Upregulation of p21 in human HCC1806 cells treated at 1 to 3 uM for 24 hrs by immunoblotting analysis; type: functional, cell-based; details: dose 1-3 µM; how it was run: as §3
[5] = test system: HCC1806; experiment: Induction of cell cycle arrest in human HCC1806 cells assessed as increase in accumulation of cells at G1 phase at 0.3 to 1 uM for 24 hrs by flow cytometric analysis; type: functional, cell-based; details: dose 0.3-1 µM
How it was run: (§4)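 HCC1806 or HCC1937 cells seeded, cultured overnight, treated 24 h; fixed in 70% ethanol, RNase A 40 µg/ml, propidium iodide 10 µg/ml; flow cytometry with G1, S and G2/M percentages; experimental triplicates, SD.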

[6] = test system: HCC1937; experiment: Downregulation of FGFBP in human HCC1937 cells treated at 1 to 3 uM for 24 hrs by immunoblotting analysis; type: functional, cell-based; details: dose 1-3 µM; how it was run: as §3
[7] = test system: HCC1806; experiment: Induction of cell cycle arrest in human HCC1806 cells assessed as decrease in accumulation of cells at S phase at 0.3 to 1 uM for 24 hrs by flow cytometric analysis; type: functional, cell-based; details: dose 0.3-1 µM; how it was run: as §4
[8] = test system: HCC1937; experiment: Downregulation of KLF5 in human HCC1937 cells treated at 1 uM by immunoblotting analysis; type: functional, cell-based; details: time 12-72 hrs, TDE = time-dependent effect
How it was run: (§5)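 Time course: HCC1806 or HCC1937 cells exposed to 1 μM for the indicated times, pellets collected at each time point and lysed with protease inhibitors; equal protein immunoblotted after SDS-PAGE/PVDF transfer for KLF5, GAPDH loading control, ECL detection.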

[9] = test system: HCC1937; experiment: Induction of cell cycle arrest in human HCC1937 cells assessed as decrease in accumulation of cells at S phase at 0.3 to 1 uM for 24 hrs by flow cytometric analysis; type: functional, cell-based; details: dose 0.3-1 µM; how it was run: as §4
[10] = test system: HCC1937; experiment: Upregulation of p21 in human HCC1937 cells treated at 1 to 3 uM for 24 hrs by immunoblotting analysis; type: functional, cell-based; details: dose 1-3 µM; how it was run: as §3
[11] = test system: HCC1806; experiment: Inhibition of cell growth in human HCC1806 cells infected with pCDH-3 Flag tagged KLF5 assessed as ectopic KLF5 expression at 100 to 10000 nM for 72 hrs by SRB assay; type: functional, cell-based; details: dose 100-10000 nM; how it was run: as §2
[12] = test system: HCC1806; experiment: Downregulation of KLF5 in human HCC1806 cells treated at 1 uM by immunoblotting analysis; type: functional, cell-based; details: time 12-72 hrs, TDE = time-dependent effect; how it was run: as §5
[13] = test system: HCC1937; experiment: Induction of cell cycle arrest in human HCC1937 cells assessed as increase in accumulation of cells at G1 phase at 0.3 to 1 uM for 24 hrs by flow cytometric analysis; type: functional, cell-based; details: dose 0.3-1 µM; how it was run: as §4
[14] = test system: HCC1937; experiment: Effect on human HCC1937 cells assessed as reduction in KLF5 mRNA at 1 uM for 12 to 24 hrs by qPCR analysis; type: functional, cell-based; details: time 12-24 hrs; how it was run: as §1
[15] = test system: HCC1937; experiment: Induction of cell cycle arrest in human HCC1937 cells assessed as increase in accumulation of cells at G1 phase at 0.1 to 0.3 uM for 24 hrs by flow cytometric analysis; type: functional, cell-based; details: dose 0.1-0.3 µM
How it was run: (§6)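 Seeded cells were cultured overnight, then treated with compound for 24 h. Fixed in 70 % ethanol, treated with 40 µg/ml RNase A and stained with 10 µg/ml propidium iodide. Analysed by flow cytometry for G1, S and G2/M fractions. Experimental triplicates, SD shown.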

[16] = test system: HCC1806; experiment: Cytotoxicity against human HCC1806 cells assessed as reduction in cell viability at 10 to 10000 nM for 72 hrs by SRB assay; type: functional, cell-based; details: dose 10-10000 nM
How it was run: (§7)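 HCC1806 or HCC1937 cells grown in RPMI-1640 with 10 % FBS at 37 °C, 5 % CO2, then exposed to graded compound concentrations for 72 h. Viability read by sulforhodamine B staining, absorbance at 560 nm. Experimental triplicates, SD shown.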

[17] = test system: HCC1937; experiment: Inhibition of DNA synthesis in human HCC1937 cell at 0.1 to 0.3 uM measured for 24 hrs by Edu incorporation assay; type: functional, cell-based; details: dose 0.1-0.3 µM
How it was run: (§8)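 After 24 h treatment at different concentrations, cells were EdU-labelled with the Click-iT imaging kit, fixed and DNA-stained. Fluorescence micrographs were taken and five random fields counted per sample. Result given as % EdU-positive (EdU-positive/total cells). Experimental triplicates, SD shown.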

[18] = test system: HCC1937; experiment: Potency index, ratio of test compound to (S)-tert-butyl 2-(4-(4-chlorophenyl)-2,3,9-trimethyl-6H-thieno[3,2-f] [1,2,4]triazolo[4,3-a] [1,4]diazepin-6-yl)acetate for effect on human HCC1937 cells assessed as reduction in c-MYC level at 0.1 to 3 uM for 24 hrs; type: functional; details: dose 0.1-3 µM
[19] = test system: HCC1937; experiment: Cytotoxicity against human HCC1937 cells assessed as reduction in cell viability at 10 to 10000 nM for 72 hrs by SRB assay; type: functional, cell-based; details: dose 10-10000 nM; how it was run: as §7
[20] = test system: HCC1806; experiment: Inhibition of cell growth in human HCC1806 cells infected with pCDH-3 Flag tagged KLF5 assessed as ectopic KLF5 expression at 0.01 to 10000 nM for 72 hrs by SRB assay; type: functional, cell-based; details: dose 0.01-10000 nM
How it was run: (§9)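 Cells infected with pCDH-3×Flag-KLF5 lentivirus, or vector control lentivirus, were plated and treated for 72 h. Inhibition rate measured by SRB assay. Experimental triplicates, SD shown.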

[21] = test system: HCC1806; experiment: Potency index, ratio of test compound to (S)-tert-butyl 2-(4-(4-chlorophenyl)-2,3,9-trimethyl-6H-thieno[3,2-f] [1,2,4]triazolo[4,3-a] [1,4]diazepin-6-yl)acetate for effect on human HCC1806 cells assessed as reduction in c-MYC level at 0.1 to 3 uM for 24 hrs; type: functional; details: dose 0.1-3 µM
[22] = test system: HCC1806; experiment: Inhibition of DNA synthesis in human HCC1806 cell at 0.1 to 0.3 uM measured for 24 hrs by Edu incorporation assay; type: functional, cell-based; details: dose 0.1-0.3 µM; how it was run: as §8
[23] = test system: HCC1806; experiment: Induction of cell cycle arrest in human HCC1806 cells assessed as increase in accumulation of cells at G1 phase at 0.3 uM for 24 hrs by flow cytometric analysis; type: functional, cell-based; how it was run: as §6
[24] = test system: HCC1937; experiment: Induction of cell cycle arrest in human HCC1937 cells assessed as increase in accumulation of cells at G1 phase at 0.3 uM for 24 hrs by flow cytometric analysis; type: functional, cell-based; how it was run: as §6
[25] = test system: HCC1937; experiment: Inhibition of cell growth in human HCC1937 cells infected with pCDH-3 Flag tagged KLF5 assessed as ectopic KLF5 expression at 0.01 to 10000 nM for 72 hrs by SRB assay; type: functional, cell-based; details: dose 0.01-10000 nM; how it was run: as §9
[26] = test system: HCC1937; experiment: Potency index, ratio of test compound to (S)-tert-butyl 2-(4-(4-chlorophenyl)-2,3,9-trimethyl-6H-thieno[3,2-f] [1,2,4]triazolo[4,3-a] [1,4]diazepin-6-yl)acetate for effect on human HCC1937 cells assessed as reduction in KLF5 level at 0.1 to 3 uM for 24 hrs; type: functional; details: dose 0.1-3 µM
[27] = test system: HCC1806; experiment: Potency index, ratio of test compound to (S)-tert-butyl 2-(4-(4-chlorophenyl)-2,3,9-trimethyl-6H-thieno[3,2-f] [1,2,4]triazolo[4,3-a] [1,4]diazepin-6-yl)acetate for effect on human HCC1806 cells assessed as reduction in KLF5 level at 0.1 to 3 uM for 24 hrs; type: functional; details: dose 0.1-3 µM
[28] = test system: HCC1806; experiment: Induction of cell cycle arrest in human HCC1806 cells assessed as increase in accumulation of cells at G1 phase at 0.1 to 0.3 uM for 24 hrs by flow cytometric analysis; type: functional, cell-based; details: dose 0.1-0.3 µM; how it was run: as §6
[29] = test system: HCC1806; experiment: Effect on c-MYC suppression in human HCC1806 cells at 50 to 200 nM for 24 hrs by immunoblotting analysis; type: functional, cell-based; details: dose 50-200 nM
How it was run: (§10)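 Cells in RPMI-1640/10 % FBS treated with compound for 24 h, lysed with protease inhibitor cocktail, and protein quantified. Equal protein run on SDS-PAGE and blotted to PVDF. Blocked in 5 % milk in PBS-0.2 % Tween-20, probed for KLF5, c-MYC and FGF2, with GAPDH as loading control. HRP secondary antibody, ECL detection.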

[30] = test system: HCC1937; experiment: Effect on FGFPB suppression in human HCC1937 cells at 50 to 200 nM for 24 hrs by immunoblotting analysis; type: functional, cell-based; details: dose 50-200 nM
[31] = test system: HCC1806; experiment: Effect on KLF5 suppression in human HCC1806 cells at 50 to 200 nM for 24 hrs by immunoblotting analysis; type: functional, cell-based; details: dose 50-200 nM; how it was run: as §10
[32] = test system: HCC1806; experiment: Effect on FGFPB suppression in human HCC1806 cells at 50 to 200 nM for 24 hrs by immunoblotting analysis; type: functional, cell-based; details: dose 50-200 nM
[33] = test system: HCC1937; experiment: Effect on KLF5 suppression in human HCC1937 cells at 50 to 200 nM for 24 hrs by immunoblotting analysis; type: functional, cell-based; details: dose 50-200 nM; how it was run: as §10
[34] = test system: HCC1937; experiment: Effect on c-MYC suppression in human HCC1937 cells at 50 to 200 nM for 24 hrs by immunoblotting analysis; type: functional, cell-based; details: dose 50-200 nM; how it was run: as §10

Structure (SMILES): Cc1sc2c(c1C)C(c1ccc(Cl)cc1)=N[C@@H](CC(=O)OC(C)(C)C)c1nnc(C)n1-2
- Activity [1]: Active
- inhibition [2]: Active
- Activity [3]: Active
- Activity [4]: Active
- Activity [5]: Active
- Activity [6]: Active
- Activity [7]: Active
- Activity [8]: Tde
- Activity [9]: Active
- Activity [10]: Active
- inhibition [11]: Active
- Activity [12]: Tde
- Activity [13]: Active
- Activity [14]: Active

Structure (SMILES): Cc1nnn(C)c1-c1cnc2c3c4cnn(C)c4ccc3n([C@H](c3ccccc3)C3CCOCC3)c2c1
- Activity [15]: Active
- Activity [16]: Active
- inhibition [17]: Active
- Ratio [18]: ~10
- Activity [19]: Active
- inhibition [20]: Active
- Ratio [21]: ~10
- inhibition [22]: Active
- Activity [23]: Active
- Activity [24]: Active
- inhibition [25]: Active
- Ratio [26]: ~10
- Ratio [27]: ~10
- Activity [28]: Active

Structure (SMILES): CN(C)C/C=C/C(=O)Nc1ccc(C(=O)Nc2cccc(Nc3ncc(Cl)c(-c4c[nH]c5ccccc45)n3)c2)cc1
- Activity [16]: Active
- Activity [29]: Active
- Activity [30]: Active
- Activity [19]: Active
- Activity [31]: Active
- Activity [32]: Active
- Activity [33]: Active
- Activity [34]: Active
